According to ChEMBL document CHEMBL3425420 (J Med Chem, 2015):

Experiments:
[1] = target: T1, Induced myeloid leukemia cell differentiation protein Mcl-1 (Homo sapiens, UniProt Q07820); assay: Displacement of FITC-Bak-BH3 peptide from Mcl-1 (unknown origin) incubated for 1.5 hrs by FPA competition assay
[2] = target: Bcl-2-like protein 1 (Homo sapiens, UniProt Q07817); assay: Displacement of FITC-Bak-BH3 peptide from Bcl-xL (unknown origin) incubated for 1.5 hrs by FPA competition assay
Procedure, shortened: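 Compounds were added as a 10-point, 3-fold serial dilution and incubated 1.5 h at room temperature. IC50 came from a four-parameter fit of the anisotropy change, was converted to Ki, and duplicate values were averaged.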

[3] = target: Apoptosis regulator Bcl-2 (Homo sapiens, UniProt P10415); assay: Displacement of FITC-Bak-BH3 peptide from Bcl-2 (unknown origin) incubated for 1.5 hrs by FPA competition assay
Procedure, shortened: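 Compounds were added as a 10-point, 3-fold serial dilution and incubated 1.5 h at room temperature. The anisotropy change was fitted to a four-parameter variable-slope curve for IC50, converted to Ki, and duplicates were averaged.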

[4] = target: T1, Induced myeloid leukemia cell differentiation protein Mcl-1; assay: Binding affinity to GST-tagged Mcl-1 (unknown origin) incubated for 60 mins by TR-FRET-binding affinity assay

Chain of Apoptosis regulator Bcl-2 (P10415 whole entry): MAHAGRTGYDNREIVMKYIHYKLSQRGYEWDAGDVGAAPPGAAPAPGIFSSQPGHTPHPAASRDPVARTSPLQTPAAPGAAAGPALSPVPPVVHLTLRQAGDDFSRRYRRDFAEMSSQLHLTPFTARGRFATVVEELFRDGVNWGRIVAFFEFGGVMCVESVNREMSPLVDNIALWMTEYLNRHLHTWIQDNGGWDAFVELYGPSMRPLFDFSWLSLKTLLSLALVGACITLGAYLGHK
T1 sequence (Q07820 whole entry): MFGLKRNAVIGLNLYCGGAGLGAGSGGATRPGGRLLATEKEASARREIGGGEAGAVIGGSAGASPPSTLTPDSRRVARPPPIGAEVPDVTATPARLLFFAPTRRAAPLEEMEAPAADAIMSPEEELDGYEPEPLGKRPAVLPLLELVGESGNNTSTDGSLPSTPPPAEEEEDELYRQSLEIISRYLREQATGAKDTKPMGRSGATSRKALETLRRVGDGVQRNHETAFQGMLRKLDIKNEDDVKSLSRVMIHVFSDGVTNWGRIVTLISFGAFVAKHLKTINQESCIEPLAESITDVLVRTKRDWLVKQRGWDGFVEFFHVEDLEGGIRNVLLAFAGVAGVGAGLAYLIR
Chain of Bcl-2-like protein 1 (Q07817 whole entry): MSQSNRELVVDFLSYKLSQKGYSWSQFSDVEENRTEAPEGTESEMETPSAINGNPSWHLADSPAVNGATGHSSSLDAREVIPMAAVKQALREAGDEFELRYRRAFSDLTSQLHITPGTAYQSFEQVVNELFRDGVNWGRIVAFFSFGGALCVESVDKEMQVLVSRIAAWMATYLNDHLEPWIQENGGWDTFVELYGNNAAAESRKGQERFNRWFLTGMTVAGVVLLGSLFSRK

| Structure (SMILES) | Ki [1] [µM] | Ki [2] [µM] | Ki [3] [µM] | Ki [4] [µM] |
| --- | --- | --- | --- | --- |
| O=C(O)c1c(CCCOc2cccc3ccccc23)c2cccc3c2n1CCO3 | 0.11 | 1.9 | – | – |
| O=C(O)c1c(CCCOc2cccc3ccccc23)c2cccc3c2n1CCS3 | 0.12 | > 20 | 3.1 | – |
| O=C(O)c1c(CCOc2cccc3ccccc23)c2cccc3c2n1CCO3 | 1.6 | 12.7 | – | – |
| Cc1cc(OCCCc2c(C(=O)O)n3c4c(cccc24)SCC3)ccc1Cl | 0.21 | > 20 | 6.3 | – |
| Cc1c(C(=O)O)n2c3c(cccc13)SCC2 | 18 | – | – | – |
| O=C(O)c1cc2ccccc2[nH]1 [INDOLE-2-CARBOXYLIC ACID] | > 1000 | – | – | – |
| Cc1cc(OCCCc2c(C(=O)O)n3c4c(cccc24)SCC3)cc(C)c1Cl | – | > 20 | 2.3 | – |
| Cc1cc(OCCCc2c(C(=O)O)n3c4c(cccc24)CCC3)cc(C)c1Cl | 0.11 | – | – | – |
| O=C(O)c1c(CCCOc2cccc3ccccc23)c2cccc3c2n1CCC3 | 0.31 | > 20 | – | – |
| Cc1cc(OCCCc2c(C(=O)O)n3c4c(c(Cl)ccc24)CCC3)cc(C)c1Cl | 0.003 | 5.2 | – | – |
| CC1Cn2c(C(=O)O)cc3cccc(c32)S1 (centres undefined) | 35 | – | – | – |
| O=C(O)c1c(CCCOc2cccc3c2CCCC3)c2cccc3c2n1CCS3 | 0.15 | 3 | – | – |
| O=C(O)c1c(CCCOc2cccc3ccccc23)c2cccc3c2n1CCCS3(=O)=O | 0.061 | > 20 | 11.7 | – |
| O=C(O)c1c(CCOc2cccc3ccccc23)c2cccc3c2n1CCC3 | 4 | > 20 | – | – |
| Cc1cc(OCCCc2c(C(=O)O)n3c4c(cccc24)OCC3)cc(C)c1Cl | 0.065 | – | – | – |
| O=C(O)c1c(CCCOc2cccc3ccccc23)c2cccc3c2n1CCCS3 | 0.17 | 7.4 | 9.9 | – |
| O=C(O)c1c(CCCOc2ccc3c(c2)CCCC3)c2cccc3c2n1CCS3 | 0.41 | > 20 | 4.4 | – |
| Cc1c(C(=O)O)n2c3c(cccc13)CCC2 | 90 | – | – | – |
| O=C(O)c1cc2cccc3c2n1CCC3 | 131 | – | – | – |
| Cc1cc(OCCCc2c(C(=O)O)n3c4c(c(Cl)ccc24)OCC3)cc(C)c1Cl | – | > 20 | – | – |
| Cc1cc(OCCCc2c(C(=O)O)n3c4c(cccc24)SCCC3)cc(C)c1Cl | – | > 20 | – | – |
| O=C(O)c1c(CCOc2cccc3ccccc23)c2cccc3c2n1CCS3 | 3 | – | – | – |
| O=C(O)c1cc2cccc3c2n1CCS3 | 51 | – | – | – |
| Cc1c(C(=O)O)n2c3c(cccc13)OCC2 | 18 | – | – | – |
| O=C(O)c1c(CCCOc2ccc(Cl)c3ccccc23)c2cccc3c2n1CCS3 | – | 4.7 | 1.1 | – |
| O=C(O)c1c(CCCOc2cccc3ccccc23)c2cccc3c2n1CCS3(=O)=O | 0.088 | > 20 | – | – |
| COCCCc1c(C(=O)O)n(CCN2CCOCC2)c2c(-c3c(C)nn(C)c3COc3ccc(N4CCN(S(=O)(=O)N(C)C)CC4)cc3)cccc12 | – | – | – | 0.000454 |
| O=C(O)c1c(CCCOc2cccc3ccccc23)c2cccc3c2n1CCC[S+]3[O-] (centres undefined) | 0.074 | > 20 | 16 | – |
